pIC50: −log10 of the molar value. Values after ≈ are worked out from the molar mass of the structure shown.
Columns and labels:
[1] = AUC in C57BL/6 mouse at 100 mg/kg; assay type: ADME, organism-based; parameters: dose 100 mg/kg; conditions: in vivo
[2] = biological target: Voltage-gated inwardly rectifying potassium channel KCNH2 (Homo sapiens, UniProt Q12809); test: Inhibition of hERG (unknown origin)
[3] = Trough plasma concentration Brown Norway rat at 30 mg/kg, po; assay type: ADME, organism-based; conditions: in vivo, read-out: Cmin
[4] = Solubility of compound in stimulated intestinal fluid; assay type: physicochemical; conditions: simulated intestinal fluid
BCRP = test: Efflux ratio of apparent permeability from basolateral to apical side over apical to basolateral side in MDCK2 cells expressing BCRP; assay type: ADME, cell-based, Canis lupus familiaris, MDCK-II; conditions: dog
[5] = biological target: ATP-dependent translocase ABCB1 (Homo sapiens, UniProt P08183); test: Inhibition of PGP (unknown origin)
[6] = Lipophilicity, log D of the compound by HPLC analysis; assay type: physicochemical
[7] = Inhibition of dog PI3Kdelta; parameters: species or system Canis lupus familiaris
[8] = biological target: Sodium channel protein type 5 subunit alpha (Homo sapiens, UniProt Q14524); test: Inhibition of Nav1.5 (unknown origin)
[9] = Intrinsic clearance in human hepatocytes; assay type: ADME, cell-based, Hepatocyte
[10] = biological target: T1, Phosphatidylinositol 4,5-bisphosphate 3-kinase catalytic subunit delta isoform (Homo sapiens, UniProt O00329); test: Inhibition of PI3Kdelta in human whole blood assessed as reduction in antihuman IgE antibody-stimulated CD63 expression preincubated for 30 mins followed by antihuman IgE antibody stimulation and measured after 20 mins by FACS analysis; assay type: tissue-based
T1 sequence (O00329 whole entry): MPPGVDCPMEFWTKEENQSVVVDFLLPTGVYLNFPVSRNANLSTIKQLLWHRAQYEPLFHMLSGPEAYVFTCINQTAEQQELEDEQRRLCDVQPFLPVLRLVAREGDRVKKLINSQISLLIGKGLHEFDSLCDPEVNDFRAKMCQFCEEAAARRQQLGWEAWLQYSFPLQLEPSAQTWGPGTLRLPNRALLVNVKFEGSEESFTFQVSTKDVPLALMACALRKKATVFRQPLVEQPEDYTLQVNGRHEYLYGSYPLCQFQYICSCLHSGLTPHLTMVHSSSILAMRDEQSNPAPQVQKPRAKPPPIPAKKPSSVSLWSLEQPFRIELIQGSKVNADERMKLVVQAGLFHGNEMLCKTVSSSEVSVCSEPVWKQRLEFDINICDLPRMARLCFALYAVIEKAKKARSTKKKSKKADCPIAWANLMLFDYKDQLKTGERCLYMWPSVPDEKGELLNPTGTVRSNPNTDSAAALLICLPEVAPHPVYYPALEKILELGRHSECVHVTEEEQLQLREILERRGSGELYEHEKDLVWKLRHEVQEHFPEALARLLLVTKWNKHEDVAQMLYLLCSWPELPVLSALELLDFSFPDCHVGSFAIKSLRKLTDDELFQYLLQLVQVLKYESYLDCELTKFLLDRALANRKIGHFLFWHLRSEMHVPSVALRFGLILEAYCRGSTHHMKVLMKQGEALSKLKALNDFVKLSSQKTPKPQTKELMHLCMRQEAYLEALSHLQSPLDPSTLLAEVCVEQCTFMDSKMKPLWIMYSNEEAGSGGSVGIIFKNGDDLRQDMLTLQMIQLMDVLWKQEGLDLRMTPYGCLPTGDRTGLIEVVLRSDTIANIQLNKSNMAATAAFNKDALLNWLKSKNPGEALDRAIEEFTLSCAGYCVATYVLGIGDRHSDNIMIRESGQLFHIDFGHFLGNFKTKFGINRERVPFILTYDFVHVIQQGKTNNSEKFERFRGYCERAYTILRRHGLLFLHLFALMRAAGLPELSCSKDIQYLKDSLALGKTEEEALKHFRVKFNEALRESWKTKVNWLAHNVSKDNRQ
Procedure, shortened: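 Blood from healthy human volunteer donors, pre-incubated with compound (DMSO, varying concentrations) for 30 min at 37 °C. Basotest reagent B added for 30 min at 37 °C, then goat anti-human IgE (50 ng/mL in reagent A before addition) for 20 min at 37 °C. Stopped on ice, stained for CD63/IgE/CD203c/CD45 (20 min, 4 °C), RBC-lysed, and read by flow cytometry. IgE+ basophils gated, CD63+ scored; IC50 from sigmoidal fit of % inhibition.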

[11] = Unbound trough plasma concentration C57BL/6 mouse at 100 mg/kg; assay type: ADME, organism-based; conditions: in vivo
Procedure, shortened: (§1)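 C57BL/6-Foxp3-GFP reporter mice were dosed at 30 and 100 mg/kg/day for up to 7 days, with exposure determined at 100 mg/kg. The unbound Cmax and trough values were derived from total plasma levels. Treg readout was bioluminescence imaging 10 min after 3 mg luciferin ip, reported as radiance in photons/s/cm²/steradian.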

[12] = Unbound Cmax in C57BL/6 mouse at 100 mg/kg; assay type: ADME, organism-based; conditions: in vivo; procedure, shortened: as §1
[13] = Plasma clearance in Wistar Han rat at 0.5 mg/kg, iv or 1 mg/kg, po; assay type: ADME, organism-based
[14] = Unbound volume of distribution in C57BL/6 mouse; assay type: ADME; conditions: in vivo
[15] = Intrinsic clearance in C57BL/6 mouse at 1 mg/kg, iv or 3 mg/kg, po; assay type: ADME, organism-based; conditions: in vivo
[16] = Plasma clearance in C57BL/6 mouse at 1 mg/kg, iv or 3 mg/kg, po; assay type: ADME, organism-based
[17] = biological target: PI3-kinase p110-delta/p85-alpha (Homo sapiens, UniProt O00329); test: Inhibition of N-terminal His6-tagged recombinant full length human p110delta/untagged recombinant full length human p85alpha expressed in baculovirus infected Sf21 insect cells using PIP2 as substrate preincubated for 15 mins followed by substrate addition and measured after 1 hr by HTRF assay
[18] = Half-life in Beagle dog; assay type: ADME, Canis lupus familiaris; conditions: in vivo
[19] = Plasma clearance in Beagle dog at 0.25 mg/kg, iv or 0.5 mg/kg, po; assay type: ADME, organism-based, Canis lupus familiaris
Cytochrome P450 2D6 = Cytochrome P450 2D6 (Homo sapiens, UniProt P10635); test: Inhibition of CYP2D6 (unknown origin); assay type: ADME
Chain of Cytochrome P450 2D6 (P10635 whole entry): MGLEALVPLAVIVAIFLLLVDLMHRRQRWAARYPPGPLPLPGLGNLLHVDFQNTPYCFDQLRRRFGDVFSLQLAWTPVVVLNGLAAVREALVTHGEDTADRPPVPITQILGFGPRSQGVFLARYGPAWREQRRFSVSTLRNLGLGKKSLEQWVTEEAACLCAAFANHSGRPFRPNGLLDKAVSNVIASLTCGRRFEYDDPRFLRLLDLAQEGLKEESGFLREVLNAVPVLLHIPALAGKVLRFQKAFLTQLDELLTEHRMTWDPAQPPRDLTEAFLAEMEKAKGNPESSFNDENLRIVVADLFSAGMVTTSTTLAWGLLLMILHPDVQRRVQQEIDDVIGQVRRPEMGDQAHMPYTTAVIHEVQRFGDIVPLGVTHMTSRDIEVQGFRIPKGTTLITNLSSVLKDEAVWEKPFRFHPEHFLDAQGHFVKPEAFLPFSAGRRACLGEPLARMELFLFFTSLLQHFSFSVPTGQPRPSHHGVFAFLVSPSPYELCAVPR

Chain of Voltage-gated inwardly rectifying potassium channel KCNH2 (Q12809 whole entry): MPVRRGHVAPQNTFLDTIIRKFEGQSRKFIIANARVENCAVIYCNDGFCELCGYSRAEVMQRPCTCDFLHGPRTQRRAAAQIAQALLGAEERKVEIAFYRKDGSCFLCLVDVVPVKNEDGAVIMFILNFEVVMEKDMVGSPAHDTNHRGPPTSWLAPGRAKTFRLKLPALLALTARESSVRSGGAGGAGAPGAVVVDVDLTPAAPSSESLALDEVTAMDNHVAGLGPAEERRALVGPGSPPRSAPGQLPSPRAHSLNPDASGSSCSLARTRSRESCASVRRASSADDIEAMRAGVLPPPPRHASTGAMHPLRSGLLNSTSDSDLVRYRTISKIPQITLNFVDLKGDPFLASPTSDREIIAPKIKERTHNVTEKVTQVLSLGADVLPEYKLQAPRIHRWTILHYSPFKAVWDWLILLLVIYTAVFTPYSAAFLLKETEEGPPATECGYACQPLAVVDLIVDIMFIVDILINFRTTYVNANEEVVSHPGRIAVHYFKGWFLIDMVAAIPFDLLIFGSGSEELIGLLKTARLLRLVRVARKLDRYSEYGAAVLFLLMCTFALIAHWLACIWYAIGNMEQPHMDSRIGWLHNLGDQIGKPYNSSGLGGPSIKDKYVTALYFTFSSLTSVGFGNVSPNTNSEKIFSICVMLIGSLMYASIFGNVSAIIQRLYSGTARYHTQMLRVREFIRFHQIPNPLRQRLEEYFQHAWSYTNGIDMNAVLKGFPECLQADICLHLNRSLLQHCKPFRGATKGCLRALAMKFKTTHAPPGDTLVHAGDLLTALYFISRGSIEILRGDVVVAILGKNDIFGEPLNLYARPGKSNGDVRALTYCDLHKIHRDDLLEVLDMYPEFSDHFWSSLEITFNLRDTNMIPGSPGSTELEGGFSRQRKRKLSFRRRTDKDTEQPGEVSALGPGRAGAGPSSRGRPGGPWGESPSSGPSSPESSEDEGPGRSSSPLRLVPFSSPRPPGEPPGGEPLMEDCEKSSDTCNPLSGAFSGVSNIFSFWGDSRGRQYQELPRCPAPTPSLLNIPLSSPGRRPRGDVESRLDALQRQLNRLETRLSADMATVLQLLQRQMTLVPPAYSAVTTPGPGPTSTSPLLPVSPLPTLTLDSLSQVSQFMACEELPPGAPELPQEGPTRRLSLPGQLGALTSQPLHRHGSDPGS
Chain of PI3-kinase p110-delta/p85-alpha (P27986 whole entry, one chain of several): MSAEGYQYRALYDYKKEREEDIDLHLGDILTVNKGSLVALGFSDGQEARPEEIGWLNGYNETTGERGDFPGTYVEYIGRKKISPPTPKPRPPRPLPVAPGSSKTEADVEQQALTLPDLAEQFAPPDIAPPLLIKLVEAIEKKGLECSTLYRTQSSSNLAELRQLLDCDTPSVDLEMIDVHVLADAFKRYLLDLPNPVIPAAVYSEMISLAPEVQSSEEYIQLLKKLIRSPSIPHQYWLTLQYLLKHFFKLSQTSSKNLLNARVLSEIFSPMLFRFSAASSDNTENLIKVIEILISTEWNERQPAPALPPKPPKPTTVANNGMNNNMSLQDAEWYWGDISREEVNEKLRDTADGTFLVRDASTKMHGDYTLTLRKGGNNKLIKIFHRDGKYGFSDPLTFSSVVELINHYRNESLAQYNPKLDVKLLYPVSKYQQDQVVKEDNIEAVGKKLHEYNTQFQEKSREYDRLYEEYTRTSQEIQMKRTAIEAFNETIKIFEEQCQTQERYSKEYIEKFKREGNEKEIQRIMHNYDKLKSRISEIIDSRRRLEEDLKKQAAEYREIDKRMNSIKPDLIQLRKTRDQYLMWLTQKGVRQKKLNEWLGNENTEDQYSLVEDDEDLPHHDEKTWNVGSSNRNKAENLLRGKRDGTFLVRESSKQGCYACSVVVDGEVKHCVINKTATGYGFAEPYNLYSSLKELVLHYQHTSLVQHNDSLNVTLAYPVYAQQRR
Chain of ATP-dependent translocase ABCB1 (P08183 whole entry): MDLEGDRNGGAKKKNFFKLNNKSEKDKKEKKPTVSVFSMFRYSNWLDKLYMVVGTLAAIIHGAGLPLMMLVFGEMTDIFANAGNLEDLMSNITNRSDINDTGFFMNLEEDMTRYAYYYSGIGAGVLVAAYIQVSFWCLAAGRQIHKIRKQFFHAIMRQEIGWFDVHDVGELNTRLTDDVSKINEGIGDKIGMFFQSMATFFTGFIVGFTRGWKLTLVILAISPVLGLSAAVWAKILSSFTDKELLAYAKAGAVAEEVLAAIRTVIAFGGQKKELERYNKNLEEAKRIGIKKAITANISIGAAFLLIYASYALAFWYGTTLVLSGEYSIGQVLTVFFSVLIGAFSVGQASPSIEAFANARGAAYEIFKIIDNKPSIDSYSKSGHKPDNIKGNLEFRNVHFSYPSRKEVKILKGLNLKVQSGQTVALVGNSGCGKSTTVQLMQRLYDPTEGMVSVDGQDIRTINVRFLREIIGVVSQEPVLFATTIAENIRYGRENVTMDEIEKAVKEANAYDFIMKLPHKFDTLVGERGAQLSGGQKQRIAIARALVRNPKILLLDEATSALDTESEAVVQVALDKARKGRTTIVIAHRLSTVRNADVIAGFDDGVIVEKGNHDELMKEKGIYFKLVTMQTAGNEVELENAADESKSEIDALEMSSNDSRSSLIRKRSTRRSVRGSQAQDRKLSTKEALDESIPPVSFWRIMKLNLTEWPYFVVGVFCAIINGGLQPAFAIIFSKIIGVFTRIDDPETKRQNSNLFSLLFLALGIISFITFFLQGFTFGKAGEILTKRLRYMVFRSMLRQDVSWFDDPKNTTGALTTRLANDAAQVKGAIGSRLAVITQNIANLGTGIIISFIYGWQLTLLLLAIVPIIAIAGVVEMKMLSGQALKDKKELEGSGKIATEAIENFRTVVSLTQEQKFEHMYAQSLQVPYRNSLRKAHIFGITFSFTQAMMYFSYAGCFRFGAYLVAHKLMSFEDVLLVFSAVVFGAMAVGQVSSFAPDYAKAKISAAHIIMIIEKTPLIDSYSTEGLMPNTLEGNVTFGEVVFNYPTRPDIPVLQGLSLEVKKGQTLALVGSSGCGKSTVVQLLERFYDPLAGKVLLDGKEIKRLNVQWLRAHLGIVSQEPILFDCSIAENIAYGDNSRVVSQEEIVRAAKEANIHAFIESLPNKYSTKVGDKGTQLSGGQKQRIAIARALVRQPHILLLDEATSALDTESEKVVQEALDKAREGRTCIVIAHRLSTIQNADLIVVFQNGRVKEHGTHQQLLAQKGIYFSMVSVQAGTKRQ

AUC [1]: 133 µM·h | concentration [3]: 103 nM | solubility [4]: 14 mg/mL (≈ 35.7 mM) | efflux ratio (BCRP): 5 | inhibition (INH) [5]: Not Active | logD [6]: 0.8 | pIC50 [7]: 8.60 | CLint scaled [9]: < 2 mL/min/kg | pIC50 [10]: 7.30 | fCmin [11]: 52 nM | fCmax [12]: 16 µM | clearance [13]: 8.1 mL/min/kg | Vdu [14]: 0.4 L/kg | CL [15]: 10 mL/min/kg | clearance [16]: 45 mL/min/kg | pIC50 [17]: 8.80 | half-life [18]: 4.3 h | clearance [19]: 4.3 mL/min/kg | pIC50 (Cytochrome P450 2D6): < 4.30
SMILES: CCn1c(-c2cnc(C)nc2)nc2c(N[C@H]3CCN(C(=O)C4CC4)C3)ncnc21
pIC50 [2]: < 4.30 | pIC50 [8]: < 4.30

Source: ChEMBL document CHEMBL4834420, “Projected Dose Optimization of Amino- and Hydroxypyrrolidine Purine PI3Kδ Immunomodulators” (J Med Chem, 2021)
